Data reported in ChEMBL document CHEMBL1156153, “Novel benzofuran-3-one indole inhibitors of PI3 kinase-alpha and the mammalian target of rapamycin: hit to lead studies” (Bioorg Med Chem Lett, 2010).
≈ marks a conversion by molar mass, not a printed value.

Columns and labels:
[1] = Aqueous solubility at pH 7.4; format: physicochemical
In short: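 Aqueous solubility measured at pH 7.4, reported in µg/mL.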

[2] = target: Phosphatidylinositol 4,5-bisphosphate 3-kinase catalytic subunit alpha isoform (Homo sapiens, UniProt P42336); test: Inhibition of PI3Kalpha
[3] = target: Phosphatidylinositol 4,5-bisphosphate 3-kinase catalytic subunit gamma isoform (Homo sapiens, UniProt P48736); test: Inhibition of PI3Kgamma
In short: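 Fluorescence polarization assays for PI3K-α (p110α) and PI3K-γ (p110γ) monitored PIP3 production.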

[4] = target: Serine/threonine-protein kinase mTOR (Homo sapiens, UniProt P42345); test: Inhibition of mTOR
In short: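 DELFIA-format mTOR kinase assay monitoring phosphorylation of His6-S6K substrate.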

Caco-2 = test: Antiproliferative activity against human Caco-2 cells; format: functional, cell-based
In short: (§1)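 Cell growth density monitored in Caco-2 (epithelial colorectal adenocarcinoma), LoVo (colon carcinoma) and PC3MM2/PC3 (prostate cancer) cultures; IC50 from means of two experiments.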

LoVo = test: Antiproliferative activity against human LoVo cells; format: functional, cell-based; in short: as §1
PC-3 = test: Antiproliferative activity against human PC3 cells; format: functional, cell-based; in short: as §1
CYP3A4 = CYP3A4 (Homo sapiens, UniProt P08684); test: Inhibition of CYP3A4 at 3 uM; format: ADME
[5] = Inhibition of PI3K in human PC3 cells assessed as inhibition AKT phosphorylation after 6 hrs by densitometry; format: cell-based; settings: PC-3, 6 h
In short: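 PC-3 prostate cancer cells exposed to DMSO, 10 µM […] as positive control, or graded doses of test agent for 6 h. Lysates immunoblotted for Akt phosphorylated at Thr308 and for p-4EBP1. Inhibition assessed by densitometry of the p-Akt blots.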

Chain of CYP3A4 (P08684 whole entry): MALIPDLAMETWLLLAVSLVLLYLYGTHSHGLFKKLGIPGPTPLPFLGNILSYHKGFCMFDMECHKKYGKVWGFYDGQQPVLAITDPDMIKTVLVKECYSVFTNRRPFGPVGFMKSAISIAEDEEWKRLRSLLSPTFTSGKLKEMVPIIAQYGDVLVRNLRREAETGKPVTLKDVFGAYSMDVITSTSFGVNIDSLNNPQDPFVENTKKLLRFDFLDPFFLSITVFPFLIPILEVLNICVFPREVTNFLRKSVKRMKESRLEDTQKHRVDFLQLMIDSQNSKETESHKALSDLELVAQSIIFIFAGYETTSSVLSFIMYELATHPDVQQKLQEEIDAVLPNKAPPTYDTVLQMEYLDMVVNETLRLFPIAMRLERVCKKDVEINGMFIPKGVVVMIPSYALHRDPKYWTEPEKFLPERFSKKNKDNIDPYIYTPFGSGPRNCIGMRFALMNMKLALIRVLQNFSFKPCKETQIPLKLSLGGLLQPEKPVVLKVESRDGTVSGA
Chain of Phosphatidylinositol 4,5-bisphosphate 3-kinase catalytic subunit alpha isoform (P42336 whole entry, canonical isoform): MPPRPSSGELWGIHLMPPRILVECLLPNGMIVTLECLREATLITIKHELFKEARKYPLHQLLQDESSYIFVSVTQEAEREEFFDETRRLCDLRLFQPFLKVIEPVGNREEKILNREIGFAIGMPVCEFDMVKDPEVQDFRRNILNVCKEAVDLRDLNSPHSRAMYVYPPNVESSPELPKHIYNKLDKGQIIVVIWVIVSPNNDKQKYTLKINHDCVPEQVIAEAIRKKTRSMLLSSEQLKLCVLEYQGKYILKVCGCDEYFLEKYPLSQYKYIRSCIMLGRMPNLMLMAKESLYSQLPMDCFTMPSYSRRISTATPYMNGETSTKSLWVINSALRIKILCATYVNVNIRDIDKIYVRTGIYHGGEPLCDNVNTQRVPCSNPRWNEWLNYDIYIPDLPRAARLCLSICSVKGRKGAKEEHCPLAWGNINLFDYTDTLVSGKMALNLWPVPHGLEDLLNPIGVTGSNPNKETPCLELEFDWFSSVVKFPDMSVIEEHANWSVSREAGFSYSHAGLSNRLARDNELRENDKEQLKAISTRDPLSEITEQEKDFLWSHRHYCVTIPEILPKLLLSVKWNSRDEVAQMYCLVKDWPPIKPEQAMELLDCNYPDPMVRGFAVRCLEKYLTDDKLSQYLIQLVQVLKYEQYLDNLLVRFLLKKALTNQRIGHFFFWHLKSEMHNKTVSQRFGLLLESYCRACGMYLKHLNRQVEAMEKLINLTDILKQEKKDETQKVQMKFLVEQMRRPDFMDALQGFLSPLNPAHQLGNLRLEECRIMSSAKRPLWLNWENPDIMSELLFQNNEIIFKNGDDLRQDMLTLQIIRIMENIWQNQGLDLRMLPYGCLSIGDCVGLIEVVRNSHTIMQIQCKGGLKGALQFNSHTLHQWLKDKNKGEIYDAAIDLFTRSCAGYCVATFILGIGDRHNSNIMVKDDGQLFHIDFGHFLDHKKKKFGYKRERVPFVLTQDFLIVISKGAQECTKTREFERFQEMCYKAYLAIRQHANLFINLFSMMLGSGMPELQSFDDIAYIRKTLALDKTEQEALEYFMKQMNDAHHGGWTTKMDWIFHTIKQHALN
Chain of Phosphatidylinositol 4,5-bisphosphate 3-kinase catalytic subunit gamma isoform (P48736 whole entry, canonical isoform): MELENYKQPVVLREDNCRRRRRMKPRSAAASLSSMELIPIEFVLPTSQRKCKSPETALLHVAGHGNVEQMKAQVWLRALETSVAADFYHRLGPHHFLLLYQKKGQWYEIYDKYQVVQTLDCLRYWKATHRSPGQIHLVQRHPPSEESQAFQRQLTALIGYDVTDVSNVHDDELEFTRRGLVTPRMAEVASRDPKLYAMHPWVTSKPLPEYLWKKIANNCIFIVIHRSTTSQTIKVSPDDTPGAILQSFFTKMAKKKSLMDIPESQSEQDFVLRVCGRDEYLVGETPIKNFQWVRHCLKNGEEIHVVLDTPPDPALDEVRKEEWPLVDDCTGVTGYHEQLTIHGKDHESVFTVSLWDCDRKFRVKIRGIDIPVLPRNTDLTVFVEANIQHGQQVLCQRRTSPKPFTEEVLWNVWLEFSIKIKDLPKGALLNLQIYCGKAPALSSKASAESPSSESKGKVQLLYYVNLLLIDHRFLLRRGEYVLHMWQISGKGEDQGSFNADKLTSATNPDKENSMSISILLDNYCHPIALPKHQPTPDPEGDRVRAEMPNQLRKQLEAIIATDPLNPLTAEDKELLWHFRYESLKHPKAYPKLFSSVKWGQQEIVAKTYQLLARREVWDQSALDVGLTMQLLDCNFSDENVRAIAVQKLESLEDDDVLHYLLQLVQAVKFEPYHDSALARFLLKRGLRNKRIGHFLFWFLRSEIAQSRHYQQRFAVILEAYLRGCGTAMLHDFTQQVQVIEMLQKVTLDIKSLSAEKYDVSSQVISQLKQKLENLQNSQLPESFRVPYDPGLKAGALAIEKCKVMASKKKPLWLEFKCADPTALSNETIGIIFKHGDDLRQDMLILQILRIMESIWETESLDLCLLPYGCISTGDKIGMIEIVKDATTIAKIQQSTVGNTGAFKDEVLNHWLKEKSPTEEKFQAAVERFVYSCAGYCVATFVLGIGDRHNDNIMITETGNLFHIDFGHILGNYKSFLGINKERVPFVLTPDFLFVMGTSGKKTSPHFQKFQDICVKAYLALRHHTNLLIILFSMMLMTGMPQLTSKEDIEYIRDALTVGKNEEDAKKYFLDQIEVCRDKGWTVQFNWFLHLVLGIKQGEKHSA

solubility [1] [µg/mL]	IC50 [2] [nM]	IC50 [3] [nM]	IC50 [4] [nM]	IC50 (Caco-2) [nM]	IC50 (LoVo) [nM]	IC50 (PC-3) [nM]	inhibition at 3 µM (CYP3A4) [%]	IC50 [5] [nM]	Structure (SMILES)
1 (≈ 2.59 µM)									Cc1[nH]c2ccc(Br)cc2c1/C=C1\Oc2cc(O)cc(O)c2C1=O
1 (≈ 2.96 µM)	3	25	3	9000	3600	4000	79		COc1ccc2[nH]c(C)c(/C=C3\Oc4cc(O)cc(O)c4C3=O)c2c1
1 (≈ 2.71 µM)	1030	2780	130						O=C1/C(=C/c2c(-c3ccccc3)[nH]c3ccccc23)Oc2cc(O)cc(O)c21
3 (≈ 8.1 µM)	3650		22						O=C1/C(=C/c2c(-c3ccccn3)[nH]c3ccccc23)Oc2cc(O)cc(O)c21
1 (≈ 2.58 µM)									O=C1/C(=C/c2c(-c3ccc(F)cc3)[nH]c3ccccc23)Oc2cc(O)cc(O)c21
1 (≈ 2.85 µM)	7	54	4	7200	2500	1300	75		COc1ccc2c(c1)c(/C=C1\Oc3cc(O)cc(O)c3C1=O)c(C)n2C
1 (≈ 2.38 µM)									O=C1/C(=C/c2c(-c3ccc4ccccc4c3)[nH]c3ccccc23)Oc2cc(O)cc(O)c21
		11	10	2100	1200	800	77	385	COc1ccc2[nH]c(-c3ccccc3)c(/C=C3\Oc4cc(O)cc(O)c4C3=O)c2c1
2 (≈ 5.22 µM)	2670		96						Cn1c(-c2ccccc2)c(/C=C2\Oc3cc(O)cc(O)c3C2=O)c2ccccc21
30 (≈ 64.7 µM)	5	473	11	4700	2200	2400			COc1ccc2c(c1)c(/C=C1\Oc3cc(O)cc(O)c3C1=O)c(C)n2CCN1CCN(C)CC1
1 (≈ 2.45 µM)	9	283	18	2800	1700	1800			COc1ccc2c(c1)c(/C=C1\Oc3cc(O)cc(O)c3C1=O)c(C)n2CCN(C)C
32 (≈ 78.3 µM)	40	2420	2120						COc1ccc2c(c1)c(/C=C1\Oc3cc(O)cc(O)c3C1=O)cn2CCCN(C)C
2 (≈ 6.51 µM)			800						Cn1cc(/C=C2\Oc3cc(O)cc(O)c3C2=O)c2ccccc21
1 (≈ 3.05 µM)									O=C1/C(=C/c2c[nH]c3ccc(Cl)cc23)Oc2cc(O)cc(O)c21
25 (≈ 50.7 µM)	37	1360	1650						COc1ccc2c(c1)c(/C=C1\Oc3cc(O)cc(O)c3C1=O)cn2CCCN1CCN(CCO)CC1
32 (≈ 75.7 µM)		404	118	9300	5700	2800			COc1ccc2c(c1)c(/C=C1\Oc3cc(O)cc(O)c3C1=O)c(C)n2CCCN(C)C
1 (≈ 2.48 µM)									O=C1/C(=C/c2c(-c3ccc(Cl)cc3)[nH]c3ccccc23)Oc2cc(O)cc(O)c21
12 (≈ 37.1 µM)							58		COc1ccc2[nH]cc(/C=C3\Oc4cc(O)cc(O)c4C3=O)c2c1
1 (≈ 2.15 µM)	8	76	18	4700	4600	2400	68		COc1ccc2c(c1)c(/C=C1\Oc3cc(O)cc(O)c3C1=O)c(C)n2CCCN1CCOCC1
3 (≈ 6.66 µM)	42	646	430				42		COc1ccc2c(c1)c(/C=C1\Oc3cc(O)cc(O)c3C1=O)cn2CCCN1CCOCC1
1 (≈ 2.5 µM)	1	9	1	7500	4700	1900	57		COc1ccc2[nH]c(-c3cccnc3)c(/C=C3\Oc4cc(O)cc(O)c4C3=O)c2c1
1 (≈ 2.96 µM)	106	587	62						COc1ccc2c(c1)c(/C=C1\Oc3cc(O)cc(O)c3C1=O)cn2C
36 (≈ 70.9 µM)	6	109	108	10000	10000	10000			COc1ccc2c(c1)c(/C=C1\Oc3cc(O)cc(O)c3C1=O)c(C)n2CCCN1CCN(CCO)CC1
14 (≈ 47.7 µM)	6750		9200						O=C1/C(=C/c2c[nH]c3ccccc23)Oc2cc(O)cc(O)c21

Structure (SMILES)	solubility [1] [µg/mL]	IC50 [2] [nM]	IC50 [3] [nM]	IC50 [4] [nM]	IC50 (Caco-2) [nM]	IC50 (LoVo) [nM]	IC50 (PC-3) [nM]	inhibition at 3 µM (CYP3A4) [%]	IC50 [5] [nM]
COc1ccc2c(c1)c(/C=C1\Oc3cc(O)cc(O)c3C1=O)c(C)n2CCN1CCOCC1	6 (≈ 13.3 µM)	11	155	9	2000	2300	1500	64	
COc1ccc2c(c1)c(/C=C1\Oc3cc(O)cc(O)c3C1=O)c(C)n2CCCN1CCN(C)CC1	10 (≈ 20.9 µM)	15	402	153	10000	7500	9500		
